Source: ChEMBL document CHEMBL1122395, “Tetracyclic chromophoric analogues of actinomycin D: synthesis, structure elucidation and interconvertibility from one form to another, antitumor activity, and structure-activity relationships” (1983)
Values after ≈ are worked out from the molar mass of the structure shown.

Tests used:
Mus musculus = species on record: Mus musculus; experiment: Male CDF1 hybrid treated mice out of seven which survived over 60 days after the treatment.; format: functional
How it was run: (§1)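 Male CDF1 mice, seven per group, given 10^6 P388 cells ip on day 0. Drugs were given ip in 10% Me2SO-saline on days 1, 5 and 9, with solutions kept at 0-4 °C, protected from light and checked for homogeneity by HPLC. A range of doses was run and the optimal nontoxic dose reported. Read-outs were median survival time, percent increase in life span, and cures (over-60-day survivors, average of two experiments).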

CCRF-CEM = experiment: Growth inhibitory activity against human lymphoblastic leukemia cells(CCRF-CEM); format: functional; settings: read-out: ID50 (the source's name)
How it was run: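 Log-phase human lymphoblastic leukemia CCRF-CEM cells grown in suspension culture. Compounds dissolved in Me2SO, final growth medium contained 5% Me2SO. Test solutions kept at 0-4 °C, protected from light, homogeneity checked by HPLC before testing. ID50 reported in ng/mL.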

P388 [1] = experiment: Median survival time observed in P-388 cells infected male CDF1 hybrid mice after intraperitoneal administration at 1200 ug/kg optimal dose; format: functional, Mus musculus; how it was run: as §1
P388 [2] = experiment: Percent increase in life span observed in P-388 cells infected male CDF1 hybrid mice after intraperitoneal administration at 1200 ug/kg optimal dose; format: functional, Mus musculus; how it was run: as §1
Nucleic Acid [3] = experiment: (§2) Melting temperature of DNA-drug complex minus melting temperature of purified calf-thymus DNA; format: functional; settings: Bos taurus
Nucleic Acid [4] = experiment: as §2; format: functional; settings: Bos taurus; remark: listed apart in the source
How it was run: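 Calf-thymus DNA, purified. ΔTm is the Tm of the DNA-drug complex minus the Tm of DNA alone. Medium was 0.01 M phosphate buffer, pH 7.0, with EDTA.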

P388 [5] = experiment: Percent increase in life span observed in P-388 cells infected male CDF1 hybrid mice after intraperitoneal administration at 1800 ug/kg optimal dose; format: functional, Mus musculus; how it was run: as §1
P388 [6] = experiment: Median survival time observed in P-388 cells infected male CDF1 hybrid mice after intraperitoneal administration at 1800 ug/kg optimal dose; format: functional, Mus musculus; how it was run: as §1
P388 [7] = experiment: Median survival time observed in P-388 cells infected male CDF1 hybrid mice after intraperitoneal administration at 600 ug/kg optimal dose; format: functional, Mus musculus; how it was run: as §1
P388 [8] = experiment: Percent increase in life span observed in P-388 cells infected male CDF1 hybrid mice after intraperitoneal administration at 600 ug/kg optimal dose; format: functional, Mus musculus; how it was run: as §1
P388 [9] = experiment: Median survival time observed in P-388 cells infected male CDF1 hybrid mice after intraperitoneal administration at 900 ug/kg optimal dose; format: functional, Mus musculus; how it was run: as §1
P388 [10] = experiment: Percent increase in life span observed in P-388 cells infected male CDF1 hybrid mice after intraperitoneal administration at 900 ug/kg optimal dose; format: functional, Mus musculus; how it was run: as §1

| SMILES | Cures (Mus musculus) | IC50 (CCRF-CEM) [µg/mL] | MST (P388 [1]) [days] | ILS (P388 [2]) [%] | further results |
| --- | --- | --- | --- | --- | --- |
| Cc1ccc(C(=O)N[C@@H]2C(=O)N[C@H](C(C)C)C(=O)N3CCC[C@H]3C(=O)N(C)CC(=O)N(C)[C@@H](C(C)C)C(=O)O[C@@H]2C)c2c1Oc1c(c(C(=O)N[C@@H]3C(=O)N[C@H](C(C)C)C(=O)N4CCC[C@H]4C(=O)N(C)CC(=O)N(C)[C@@H](C(C)C)C(=O)O[C@@H]3C)c3nc(-c4ccccc4Cl)c(=O)oc3c1C)N2 | 1 | 1.8 (≈ 1.28 µM) | 30 | 172 | – |
| Cc1c2oc3c(C)c(O)c(N)c(C(=O)N[C@H]4C(=O)N[C@@H](C(C)C)C(=O)N5CCC[C@H]5C(=O)N(C)CC(=O)N(C)[C@H](C(C)C)C(=O)O[C@H]4C)c3nc-2c(C(=O)N[C@@H]2C(=O)N[C@H](C(C)C)C(=O)N3CCC[C@@H]3C(=O)N(C)CC(=O)N(C)[C@@H](C(C)C)C(=O)O[C@@H]2C)cc1=O | – | – | – | – | ΔTm (Nucleic Acid [3]): 6.7 °C |
| Cc1nc2c(C(=O)N[C@H]3C(=O)N[C@H](C(C)C)C(=O)N4CCC[C@H]4C(=O)N(C)CC(=O)N(C)[C@@H](C(C)C)C(=O)O[C@H]3C)c3nc4c(C(=O)N[C@@H]5C(=O)N[C@H](C(C)C)C(=O)N6CCC[C@H]6C(=O)N(C)CC(=O)N(C)[C@@H](C(C)C)C(=O)O[C@@H]5C)cc(=O)c(C)c-4oc3c(C)c2o1 | – | – | – | – | ΔTm (Nucleic Acid [4]): 1 °C |
| Cc1nc2c(C(=O)N[C@@H]3C(=O)N[C@H](C(C)C)C(=O)N4CCC[C@H]4C(=O)N(C)CC(=O)N(C)[C@@H](C(C)C)C(=O)O[C@@H]3C)c3c(c(C)c2o1)Oc1c(C)ccc(C(=O)N[C@@H]2C(=O)N[C@H](C(C)C)C(=O)N4CCC[C@H]4C(=O)N(C)CC(=O)N(C)[C@@H](C(C)C)C(=O)O[C@@H]2C)c1N3 | 0 | 2.9 (≈ 2.26 µM) | 21 | 91 | – |
| Cc1ccc(C(=O)N[C@@H]2C(=O)N[C@H](C(C)C)C(=O)N3CCC[C@H]3C(=O)N(C)CC(=O)N(C)[C@@H](C(C)C)C(=O)O[C@@H]2C)c2c1Oc1c(c(C(=O)N[C@@H]3C(=O)N[C@H](C(C)C)C(=O)N4CCC[C@H]4C(=O)N(C)CC(=O)N(C)[C@@H](C(C)C)C(=O)O[C@@H]3C)c3nc(-c4c(F)c(F)c(F)c(F)c4F)oc3c1C)N2 | 0 | 12.5 (≈ 8.72 µM) | – | – | ILS (P388 [5]): 72%; MST (P388 [6]): 19 days |
| Cc1ccc(C(=O)N[C@@H]2C(=O)N[C@H](C(C)C)C(=O)N3CCC[C@H]3C(=O)N(C)CC(=O)N(C)[C@@H](C(C)C)C(=O)O[C@@H]2C)c2c1Oc1c(c(C(=O)N[C@@H]3C(=O)N[C@H](C(C)C)C(=O)N4CCC[C@H]4C(=O)N(C)CC(=O)N(C)[C@@H](C(C)C)C(=O)O[C@@H]3C)c3nc(-c4ccc(Cl)cc4Cl)c(=O)oc3c1C)N2 | 0 | 3.2 (≈ 2.22 µM) | 28 | 155 | – |
| Cc1ccc(C(=O)N[C@@H]2C(=O)N[C@H](C(C)C)C(=O)N3CCC[C@H]3C(=O)N(C)CC(=O)N(C)[C@@H](C(C)C)C(=O)O[C@@H]2C)c2c1Oc1c(c(C(=O)N[C@@H]3C(=O)N[C@H](C(C)C)C(=O)N4CCC[C@H]4C(=O)N(C)CC(=O)N(C)[C@@H](C(C)C)C(=O)O[C@@H]3C)c3nc(-c4ccc(Cl)cc4)c(=O)oc3c1C)N2 | 0 | 1.6 (≈ 1.14 µM) | – | – | MST (P388 [7]): 29 days; ILS (P388 [8]): 164% |
| Cc1ccc(C(=O)N[C@@H]2C(=O)N[C@H](C(C)C)C(=O)N3CCC[C@H]3C(=O)N(C)CC(=O)N(C)[C@@H](C(C)C)C(=O)O[C@@H]2C)c2c1Oc1c(c(C(=O)N[C@@H]3C(=O)N[C@H](C(C)C)C(=O)N4CCC[C@H]4C(=O)N(C)CC(=O)N(C)[C@@H](C(C)C)C(=O)O[C@@H]3C)c3nc(-c4ccc5ccccc5c4)c(=O)oc3c1C)N2 | 0 | 1 (≈ 0.703 µM) | 26 | 136 | – |
| Cc1ccc(C(=O)N[C@@H]2C(=O)N[C@H](C(C)C)C(=O)N3CCC[C@H]3C(=O)N(C)CC(=O)N(C)[C@@H](C(C)C)C(=O)O[C@@H]2C)c2c1Oc1c(c(C(=O)N[C@@H]3C(=O)N[C@H](C(C)C)C(=O)N4CCC[C@H]4C(=O)N(C)CC(=O)N(C)[C@@H](C(C)C)C(=O)O[C@@H]3C)c3nc(-c4ccccc4)oc3c1C)N2 | 0 | 9 (≈ 6.7 µM) | – | – | MST (P388 [9]): 23 days; ILS (P388 [10]): 109% |
